≈ marks a conversion by molar mass, not a printed value.
Columns and labels:
WI-38 VA13 = assay: Cytotoxicity against tumorigenic cell line WI-38 VA-13 subline 2RA (VA-13);no cytotoxicity against parental cell line WI-38; assay type: functional, cell-based; settings: Homo sapiens
Mus musculus [1] = assay: In vivo percent inhibitory effect on tumor growth after 11 days against mouse Lewis lung carcinoma xenograft model (LLC) at the dose of 40 mg/kg/shot; (Schedule day=1,4,7); assay type: functional; settings: 264 h, read-out: TGI
Method in brief: (§1)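 Mouse Lewis lung carcinoma was inoculated subcutaneously into BDF1 female mice (n = 6) on day 0. Dosing was iv in 10% DMA/10% HCO60 (polyoxyethylene hydrogenated castor oil 60)/80% saline on the stated schedule. Tumor growth inhibition (%) was based on tumor volume at day 11, with significance by t test (p < 0.05).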

Mus musculus [2] = species: Mus musculus; assay: Half life time in plasma (concentration); assay type: functional, organism-based
Method in brief: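 Plasma levels were measured in BDF1 female mice after iv administration at 10 mg/kg, with n = 2 and the mean concentration–time profile reported. The plasma half-life was derived from these profiles.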

Mus musculus [3] = assay: Half life time in plasma at a single iv dose of 10 mg/kg
Mus musculus [4] = assay: In vivo percent inhibitory effect on tumor growth after 11 days against mouse Lewis lung carcinoma xenograft model (LLC) at the dose of 20 mg/kg/shot; (Schedule day=1); assay type: functional; settings: 264 h, read-out: TGI; method in brief: as §1
Mus musculus [5] = assay: In vivo percent inhibitory effect on tumor growth after 11 days against mouse Lewis lung carcinoma xenograft model (LLC) at the dose of 5 mg/kg/shot; (Schedule day=1,4,7); assay type: functional; settings: 264 h, read-out: TGI; method in brief: as §1

SMILES | EC50 (WI-38 VA13) | also measured
COc1cccc(Nc2nc3ccc(NC(=O)c4c(Cl)cccc4Cl)cc3s2)c1 | > 7.2 µg/mL | –
CCCCCNc1nc2ccc(NC(=O)c3c(Cl)cccc3Cl)cc2s1 | 0.27 µg/mL (≈ 0.661 µM) | –
Cc1coc(C)c1C(=O)Nc1ccc2nc(NC(=O)C3CCCCC3)sc2c1 | 2.7 µg/mL (≈ 6.79 µM) | –
O=C(NCc1ccccc1)Nc1nc2ccc(NC(=O)c3c(Cl)cccc3Cl)cc2s1 | 0.15 µg/mL (≈ 0.318 µM) | –
O=C(Nc1ccc2nc(NC(=O)C3CCCCC3)sc2c1)c1ccccc1Cl | 0.025 µg/mL (≈ 0.0604 µM) | –
C=CCOC(=O)Nc1ccc2nc(NC(=O)C3CCCCC3)sc2c1 | 0.58 µg/mL (≈ 1.61 µM) | –
O=C(Nc1nc2ccc(NC(=S)Nc3ccc4c(c3)OCCO4)cc2s1)C1CCCCC1 | 1.6 µg/mL (≈ 3.41 µM) | –
COCCOC(=O)Nc1nc2ccc(NC(=O)c3c(Cl)cccc3Cl)cc2s1 | 0.011 µg/mL (≈ 0.025 µM) | –
Cc1ccc(C(=O)Nc2ccc3nc(NC(=O)C4CCCCC4)sc3c2)cc1 | 5.1 µg/mL (≈ 13 µM) | –
Cc1ccc(F)cc1S(=O)(=O)Nc1ccc2nc(NC(=O)C3CCCCC3)sc2c1 | 0.7 µg/mL (≈ 1.56 µM) | –
O=C(Nc1ccc2nc(NC(=O)C3CCCCC3)sc2c1)c1ccccc1C(F)(F)F | 0.024 µg/mL (≈ 0.0536 µM) | –
O=C(Nc1ccc2nc(NC(=O)C3CCCCC3)sc2c1)c1ccccc1Oc1ccccc1 | 0.1 µg/mL (≈ 0.212 µM) | –
COc1ccccc1Nc1nc2ccc(NC(=O)c3c(Cl)cccc3Cl)cc2s1 | > 7.2 µg/mL | –
O=C(Nc1ccc2nc(NC(=O)C3CCCCC3)sc2c1)c1cccnc1Cl | 0.075 µg/mL (≈ 0.181 µM) | –
Cc1cc(C(=O)Nc2ccc3nc(NC(=O)C4CCCCC4)sc3c2)c(C)n1C | > 6.2 µg/mL | –
CCOC(=O)Nc1nc2cc(NC(=O)c3c(Cl)cccc3Cl)ccc2s1 | 2.5 µg/mL (≈ 6.09 µM) | –
O=C(O)CCC(=O)Nc1nc2ccc(NC(=O)c3c(Cl)cccc3Cl)cc2s1 | > 6.6 µg/mL | –
CC(C)(C)OC(=O)Nc1nc2ccc(NC(=O)c3c(Cl)cccc3Cl)cc2s1 | 0.027 µg/mL (≈ 0.0616 µM) | –
N#Cc1ccc(C(=O)Nc2ccc3nc(NC(=O)C4CCCCC4)sc3c2)cc1 | 3.3 µg/mL (≈ 8.16 µM) | –
NCCC(=O)Nc1nc2ccc(NC(=O)c3c(Cl)cccc3Cl)cc2s1 | 5.3 µg/mL (≈ 12.9 µM) | –
CCCC(C)C(=O)Nc1ccc2nc(NC(=O)C3CCCCC3)sc2c1 (stereo not drawn) | 0.14 µg/mL (≈ 0.375 µM) | –

SMILES | EC50 (WI-38 VA13) | also measured
O=C(Nc1ccc2nc(NC(=O)C3CCCCC3)sc2c1)c1c(Cl)cccc1Cl | 0.015 µg/mL (≈ 0.0335 µM) | inhibition in vivo at 40 mg/kg (Mus musculus [1]): 35%; T1/2 (Mus musculus [2]): 1.1 h
O=C(NCCc1ccccc1)Nc1ccc2nc(NC(=O)C3CCCCC3)sc2c1 | 0.7 µg/mL (≈ 1.66 µM) | –
CCCCCCNC(=O)Nc1nc2ccc(NC(=O)c3c(Cl)cccc3Cl)cc2s1 | 0.29 µg/mL (≈ 0.623 µM) | –
O=C(Nc1ccc2nc(NC(=O)C3CCCCC3)sc2c1)c1ccc(Cl)cc1Cl | > 4 µg/mL | –
O=C(Nc1nc2ccc(N/C(S)=N/c3ccccc3OC(F)(F)F)cc2s1)C1CCCCC1 | 2.3 µg/mL (≈ 4.65 µM) | –
Cn1ncc([N+](=O)[O-])c1C(=O)Nc1ccc2nc(NC(=O)C3CCCCC3)sc2c1 | 0.026 µg/mL (≈ 0.0607 µM) | inhibition in vivo at 40 mg/kg (Mus musculus [1]): 15%
CC(C)CC(=O)Nc1nc2ccc(NC(=O)c3c(Cl)cccc3Cl)cc2s1 | 0.012 µg/mL (≈ 0.0284 µM) | –
CC(C)NC(=O)Nc1nc2ccc(NC(=O)c3c(Cl)cccc3Cl)cc2s1 | 0.03 µg/mL (≈ 0.0709 µM) | –
Cc1nc(C)c(C(=O)Nc2ccc3nc(NC(=O)C4CCCCC4)sc3c2)s1 | 0.39 µg/mL (≈ 0.941 µM) | –
O=C(Nc1nc2ccc(NC(=O)c3c(Cl)cccc3Cl)cc2s1)Oc1ccccc1 | 1.1 µg/mL (≈ 2.4 µM) | –
O=C(Nc1ccc2nc(NC(=O)C3CCCCC3)sc2c1)c1cccc(F)c1 | 0.64 µg/mL (≈ 1.61 µM) | –
COc1ccc(C(=O)Nc2ccc3nc(NC(=O)C4CCCCC4)sc3c2)cc1 | 4.9 µg/mL (≈ 12 µM) | –
O=C(Nc1ccc2nc(NC(=O)C3CCCCC3)sc2c1)c1cccc(Oc2ccccc2)c1 | > 4 µg/mL | –
O=C(Nc1ccc2nc(NC(=O)C3CCCCC3)sc2c1)c1c(F)cccc1C(F)(F)F | 0.032 µg/mL (≈ 0.0687 µM) | –
N#Cc1cccc(C(=O)Nc2ccc3nc(NC(=O)C4CCCCC4)sc3c2)c1 | 0.52 µg/mL (≈ 1.29 µM) | –
CCCCOc1ccc(S(=O)(=O)Nc2ccc3nc(NC(=O)C4CCCCC4)sc3c2)cc1 | 0.75 µg/mL (≈ 1.54 µM) | –
CCOC(=O)Nc1nc2ccc(NC(=O)c3c(Cl)cccc3Cl)cc2s1 | 0.0026 µg/mL (≈ 0.00634 µM) | –
CC(=O)Nc1nc2ccc(NC(=O)c3c(Cl)cccc3Cl)cc2s1 | 0.6 µg/mL (≈ 1.58 µM) | –
O=C(Nc1ccc2nc(NC(=O)C3CCCCC3)sc2c1)c1ccccc1F | 0.14 µg/mL (≈ 0.352 µM) | –
CCNC(=O)Nc1nc2ccc(NC(=O)c3c(Cl)cccc3Cl)cc2s1 | 0.032 µg/mL (≈ 0.0782 µM) | –
COC(=O)Nc1nc2ccc(NC(=O)c3c(Cl)cccc3Cl)cc2s1 | 0.0095 µg/mL (≈ 0.024 µM) | –

SMILES | EC50 (WI-38 VA13) | also measured
CCCCNC(=O)Nc1nc2ccc(NC(=O)c3c(Cl)cccc3Cl)cc2s1 | 0.028 µg/mL (≈ 0.064 µM) | –
CCCCCCCC(=O)Nc1nc2ccc(NC(=O)c3c(Cl)cccc3Cl)cc2s1 | 0.18 µg/mL (≈ 0.388 µM) | –
Cc1cccc(C)c1NC(=O)Nc1ccc2nc(NC(=O)C3CCCCC3)sc2c1 | 0.56 µg/mL (≈ 1.33 µM) | –
CC(=O)Nc1ccc2nc(NC(=O)C3CCCCC3)sc2c1 | 2.7 µg/mL (≈ 8.51 µM) | –
CC(C)COC(=O)Nc1nc2ccc(NC(=O)c3c(Cl)cccc3Cl)cc2s1 | 0.0035 µg/mL (≈ 0.00798 µM) | –
CC(C)OC(=O)Nc1nc2ccc(NC(=O)c3c(Cl)cccc3Cl)cc2s1 | 0.0026 µg/mL (≈ 0.00613 µM) | –
O=C(Nc1ccc2nc(NC(=O)C3CCCCC3)sc2c1)c1ccc(Br)cc1 | > 4 µg/mL | –
COc1ccc(Nc2nc3ccc(NC(=O)c4c(Cl)cccc4Cl)cc3s2)cc1 | 0.87 µg/mL (≈ 1.96 µM) | –
Cc1ccccc1C(=O)Nc1ccc2nc(NC(=O)C3CCCCC3)sc2c1 | 0.085 µg/mL (≈ 0.216 µM) | –
Cn1nccc1C(=O)Nc1ccc2nc(NC(=O)C3CCCCC3)sc2c1 | 0.58 µg/mL (≈ 1.51 µM) | –
CCCOC(=O)Nc1nc2ccc(NC(=O)c3c(Cl)cccc3Cl)cc2s1 | 0.0025 µg/mL (≈ 0.00589 µM) | –
O=C(Nc1nc2ccc(NC(=O)C3CCCO3)cc2s1)C1CCCCC1 (stereo not drawn) | 1.3 µg/mL (≈ 3.48 µM) | –
O=C(Nc1ccc2nc(NC(=O)C3CCC3)sc2c1)c1c(Cl)cccc1Cl | 0.013 µg/mL (≈ 0.0309 µM) | –
O=C(Nc1ccc2nc(NCC3CCCCC3)sc2c1)c1c(Cl)cccc1Cl | 4.3 µg/mL (≈ 9.9 µM) | –
CCC(C)(C)C(=O)Nc1ccc2nc(NC(=O)C3CCCCC3)sc2c1 | 1 µg/mL (≈ 2.68 µM) | –
CCCC(=O)Nc1nc2ccc(NC(=O)c3c(Cl)cccc3Cl)cc2s1 | 0.01 µg/mL (≈ 0.0245 µM) | –
O=C(Nc1ccc2nc(NC(=O)C3CC3)sc2c1)c1c(Cl)cccc1Cl | 0.013 µg/mL (≈ 0.032 µM) | T1/2 (Mus musculus [3]): 3.29 h; inhibition in vivo at 20 mg/kg (Mus musculus [4]): 68%; inhibition in vivo at 5 mg/kg (Mus musculus [5]): 63%
CC(C)COC(=O)Nc1ccc2nc(NC(=O)C3CCCCC3)sc2c1 | 0.72 µg/mL (≈ 1.92 µM) | –
Cc1[nH][n+](C)c(C)c1C(=O)Nc1ccc2nc(NC(=O)C3CCCCC3)sc2c1 | 0.012 µg/mL | –
Cc1cc(C(=O)Nc2ccc3nc(NC(=O)C4CCCCC4)sc3c2)n(C)n1 | 0.12 µg/mL (≈ 0.302 µM) | –
